Assay outcomes as filed in PubChem.
ZTA DNA inh: counter-screen for EBNA-1 inhibitors: inhibitors of Epstein-Barr virus ZTA | P03206 | ZTA-DNA binding, fluorescence polarization | inhibition, % at 11 µM | 320,000 compounds, 0.15% hits | AID 2234; in the data active means inhibition above about 33%
Target sequence (P03206 whole entry, looked up): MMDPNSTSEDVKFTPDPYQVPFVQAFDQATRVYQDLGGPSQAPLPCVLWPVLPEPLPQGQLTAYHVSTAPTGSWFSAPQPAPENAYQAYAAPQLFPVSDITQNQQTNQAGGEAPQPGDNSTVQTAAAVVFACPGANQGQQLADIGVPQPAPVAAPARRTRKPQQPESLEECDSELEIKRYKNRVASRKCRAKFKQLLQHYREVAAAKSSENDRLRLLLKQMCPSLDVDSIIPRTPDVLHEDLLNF
HCV NS3 hel inh: inhibitors of Hepatitis C virus NS3 helicase. AID 1800. NS3 helicase DNA unwinding, Cy5 molecular beacon fluorescence. inhibition, % at 10.9 µM. 290,000 compounds, 0.56% hits;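 active means inhibition above the mean of all tested compounds plus 3 SD, set per campaign, cut at about 35% in these data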;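 further: 0% = DMSO wells and 100% = thioflavine S control wells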
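Assay system: hepatitis C virus NS3 helicase domain fragment enzyme. Also added: annealed dual-labelled DNA beacon duplex, ATP-started. Timing: 1 h reaction at 25 °C, ATP-initiated. Technique: Cy5 fluorescence at 0 and 60 min, beacon hairpin quenching. Evaluation: % inhibition of unwinding. Replication: one well per compound.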
EBNA-1 inhibitor: blocks EBNA-1 binding to DNA | EBNA-1 DNA binding, fluorescence polarization | inhibition, % at 14.8 µM | 300,000 compounds, 0.34% hits; in the data active means inhibition above about 28%
CTSL1 counter: counter-screen for PFM18AAP inhibitors: inhibitors of F. hepatica cathepsin L1; AID 1906; 300,000 compounds, 0.49% hits; inhibition, % at 5.96 µM; recombinant F. hepatica cathepsin L1, Z-Leu-Arg-MCA fluorescence;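 active means inhibition above the mean of all tested compounds plus 3 SD, set per screening campaign, cut at about 17% in these data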;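 further: 0% = plate median of test compound wells and 100% = 1 µM Z-Phe-Ala-diazomethylketone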
NS3 helicase cf: confirmation of Hepatitis C virus NS3 helicase inhibitors. NS3 helicase DNA unwinding, Cy5 molecular beacon fluorescence. inhibition, % at 10.9 µM. shares compounds with HCV NS3 hel inh. 1,600 compounds, 31% hits;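 active means inhibition above the mean of all tested compounds plus 3 SD, cutoff set per campaign, cut at about 36% in these data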
DNA FID counter: intercalator displacement, NS3 helicase counter-screen. 1,600 compounds, 4% hits. DNA fluorescent intercalator displacement, fluorescence. AID 1945. shares compounds with HCV NS3 hel inh. inhibition, % at 7.9 µM; in the data active means inhibition above about 37%;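 further: 0% = vehicle and 100% = reference compound; higher means more displacement of ethidium bromide from the DNA hairpin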
FID counter DR: counter-screen for HCV NS3 helicase inhibitors: DNA intercalator displacement dose response; shares compounds with HCV NS3 hel inh; 120 tested, under 10 active; fluorescent intercalator displacement from DNA, fluorescence; IC50, µM; call rule not given here
* marks the source's active call; other numbers are inactive results. An excerpt weighted towards active compounds, which were near 1.4% of everything screened.

For O=C(OCC(=O)c1ccc(Cl)s1)c1ccc2ccccc2n1 the results were ZTA DNA inh -6, HCV NS3 hel inh 24, EBNA-1 inhibitor 16 and CTSL1 counter 4.
Screening O=c1[nH]cc(S(=O)(=O)N2CCN(c3cccc(Cl)c3)CC2)c(=O)[nH]1 returned ZTA DNA inh 7, EBNA-1 inhibitor -8 and CTSL1 counter -1.
CCC1C/C(=C/c2ccco2)C(=O)/C(=C/c2ccco2)C1 (centres undefined) was read as ZTA DNA inh 14, HCV NS3 hel inh 46*, EBNA-1 inhibitor 5, CTSL1 counter 7, NS3 helicase cf 77* and DNA FID counter 12.
Screening COc1ccc(C2C(C#N)=C(N)Oc3cc4c(cc32)OCO4)cc1 (centres undefined) returned ZTA DNA inh -4, HCV NS3 hel inh 40*, EBNA-1 inhibitor 7, CTSL1 counter -3, NS3 helicase cf -16 and DNA FID counter -9.
Screening CCOC(=O)c1c(NC(=O)C2C3C=CC(C3)C2C(=O)O)sc2c1CCC(C)C2 (centres undefined) returned ZTA DNA inh 21, HCV NS3 hel inh 37*, EBNA-1 inhibitor 4, CTSL1 counter 5, NS3 helicase cf 75* and DNA FID counter -31.
Screening Cc1c(Cl)cccc1NC(=O)CSc1sc2c(O)cc(=O)[nH]c2c1C#N returned ZTA DNA inh 7, HCV NS3 hel inh 37*, EBNA-1 inhibitor -6, CTSL1 counter 2, NS3 helicase cf -9 and DNA FID counter 8.
Cc1cc(C)cc(N2CC(O)=C(c3nc4ccccc4c(=O)[nH]3)C2=N)c1 was read as ZTA DNA inh 2, HCV NS3 hel inh 6, EBNA-1 inhibitor 0 and CTSL1 counter 7.
Screening O=C(/C=C/c1ccccc1)c1cc(Br)ccc(=O)c1O returned ZTA DNA inh 5, HCV NS3 hel inh 20, EBNA-1 inhibitor -3 and CTSL1 counter 0.
For CC(CCc1ccccc1)NC(=O)c1ccc(C(=O)NC(C)CCc2ccccc2)cc1 (centres undefined) the results were ZTA DNA inh -3, HCV NS3 hel inh 1, EBNA-1 inhibitor -4 and CTSL1 counter -3.
Screening O=C(Nc1nnc(-c2ccco2)s1)C1CCCCC1 returned ZTA DNA inh 4, HCV NS3 hel inh -2, EBNA-1 inhibitor 7 and CTSL1 counter 2.
O=C(NCC1CCCO1)c1cc2nc(-c3ccco3)cc(C(F)(F)Cl)n2n1 (centres undefined) was read as ZTA DNA inh 3, HCV NS3 hel inh 51*, EBNA-1 inhibitor -11, CTSL1 counter 6, NS3 helicase cf -10 and DNA FID counter -14.
Screening C[C@H](CCC(=O)O)[C@H]1CC[C@H]2[C@@H]3CC[C@@H]4C[C@H](O)CC[C@]4(C)[C@H]3CC[C@]12C returned ZTA DNA inh 5, EBNA-1 inhibitor 9 and CTSL1 counter -1.
COCCNC(=O)c1cc2c(=O)[nH]c3ccccc3c2s1 was read as ZTA DNA inh -19, HCV NS3 hel inh 70*, EBNA-1 inhibitor -13, CTSL1 counter 7, NS3 helicase cf -8 and DNA FID counter 4.
For CCC(C)/C(C)=N/NC(=O)C1COc2ccccc2O1 (centres undefined) the results were ZTA DNA inh 0, HCV NS3 hel inh 4, EBNA-1 inhibitor 1 and CTSL1 counter 4.
Cn1nc(C(F)(F)F)c(-c2cccc(C(F)(F)F)c2)c1NC(=O)c1nccnc1C(=O)O was read as ZTA DNA inh -3, HCV NS3 hel inh 51*, EBNA-1 inhibitor 4, CTSL1 counter 0, NS3 helicase cf 7 and DNA FID counter -8.
For CCCCN(Cc1cc2cc(OC)ccc2[nH]c1=O)C(=O)c1ccccn1 the results were ZTA DNA inh 11, HCV NS3 hel inh 5, EBNA-1 inhibitor 1 and CTSL1 counter -1.
For CCOC(=O)c1c(-c2ccccc2)csc1N1C(=O)Nc2ccccc2N1O the results were ZTA DNA inh 3, HCV NS3 hel inh 47*, EBNA-1 inhibitor 0, CTSL1 counter 0, NS3 helicase cf 72* and DNA FID counter -12.
Cc1ccc(C)n1N1C(=O)/C(=C\c2ccc(Cl)cc2)SC1=S was read as ZTA DNA inh 11, HCV NS3 hel inh 43*, EBNA-1 inhibitor -6, CTSL1 counter 0, NS3 helicase cf -6 and DNA FID counter 8.
Screening CC1CCCCN1C(=O)Cn1cc(C(=O)c2ccco2)c2ccccc21 (centres undefined) returned ZTA DNA inh -1, HCV NS3 hel inh 38*, EBNA-1 inhibitor -2, CTSL1 counter 3, NS3 helicase cf -8 and DNA FID counter -24.
For O=C(C=C1SCCS1)/C=C/c1ccco1 the results were ZTA DNA inh 2, HCV NS3 hel inh 38*, EBNA-1 inhibitor 8, CTSL1 counter 9, NS3 helicase cf 34 and DNA FID counter 3.
For Cc1ccc(/C=N/n2c(COc3ccccc3)n[nH]c2=S)o1 the results were ZTA DNA inh 16, HCV NS3 hel inh 8, EBNA-1 inhibitor 14 and CTSL1 counter 4.
`C/C=C(\C)C(=O)OC(C)(C)[C@H]1Cc2cc3ccc(=O)oc3cc2O1` gave ZTA DNA inh 3, HCV NS3 hel inh -15, EBNA-1 inhibitor 6 and CTSL1 counter 1.
`CC(/C=N/NC(=O)Cc1cc(=O)[nH][nH]1)=C\c1ccccc1` gave ZTA DNA inh 5, HCV NS3 hel inh 39*, EBNA-1 inhibitor 3, CTSL1 counter 4, NS3 helicase cf -6 and DNA FID counter 3.
NC(=O)N/N=C/c1ccc(N2CCOCC2)s1 was read as ZTA DNA inh -14, HCV NS3 hel inh -7, EBNA-1 inhibitor -1 and CTSL1 counter 2.
For NC(=S)N/N=C/c1ccc(-c2ccccc2)o1 the results were ZTA DNA inh 7, HCV NS3 hel inh -4, EBNA-1 inhibitor 15 and CTSL1 counter 13.
COC(=O)C1=C(C)NC(C)=C(C(=O)OC)C1c1ccc(-c2cc(Cl)ccc2Cl)o1 was read as ZTA DNA inh 11, HCV NS3 hel inh 15, EBNA-1 inhibitor -7 and CTSL1 counter 7.
For CC(C)CCN1CCN=C1Nc1ccccc1 the results were ZTA DNA inh 11, HCV NS3 hel inh 50*, EBNA-1 inhibitor 6, CTSL1 counter -3, NS3 helicase cf -19 and DNA FID counter 12.
For COc1ccc(Sc2ccc(/C=C3\C(=O)NN(c4ccccc4)C3=O)o2)cc1 the results were ZTA DNA inh 7, HCV NS3 hel inh 47*, EBNA-1 inhibitor -8, CTSL1 counter 1, NS3 helicase cf 60* and DNA FID counter 17.
Screening O=C(O)/C=C/C(=O)Nc1ccc(Oc2ccccc2)cc1 returned ZTA DNA inh -6, HCV NS3 hel inh -10, EBNA-1 inhibitor -7 and CTSL1 counter 5.
For COc1ccc(NC(=O)c2cc(-c3ccco3)nc3ccccc23)cc1S(=O)(=O)N1CCOCC1 the results were ZTA DNA inh -1, HCV NS3 hel inh 54*, EBNA-1 inhibitor 2, CTSL1 counter 6, NS3 helicase cf 73* and DNA FID counter 14.
